From PubChem BioAssay
pCIP destab – compounds decreasing mouse p/CIP protein stability; Q05BA5; F442A p/CIP-EGFP cells, EGFP fluorescence, 16 h; decrease of EGFP signal, % at 10 µM; hit rate 0.01% among 290,000; AID 1984;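 active = EGFP signal decrease of at least 30% at 10 µM or well 3 SD below plate mean, unless failing retest; inactive = the rest, including hits failing retest or dose response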
CHOP inhibitor – CHOP inhibition in unfolded protein response. CHO-K1 CHOP-promoter luciferase, tunicamycin-induced, 15-18 h. inhibition, % at 10 µM. hit rate 3.8% among 220,000. AID 2732;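 active = compounds that reduced the stress-induced luciferase reporter signal by more than about 70% of percent inhibition, limit read from the data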
UPR CHOP act – activators of apoptotic arm of unfolded protein response (CHOP); CHO-CHOP luciferase reporter, UPR activation, luminescence; percent of tunicamycin response over DMSO baseline; activation, % at 10 µM; hit rate 0.34% among 330,000; AID 449763;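 active = at 10 µM dose, activation of 40% or more, normalized to positive control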
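Evaluation: % reporter activation, DMSO baseline versus tunicamycin full activation; System: CHO-CHOP luciferase reporter cell line; Input: 500 cells/well; Incubation: 6 h compound treatment, 37 °C; Measured by: Steady-Glo luciferase luminescence; Dosing: one dose, 10 µM in 0.5% DMSO; Buffer or medium: F12 medium, 10% FBS; Benchmarks: positive tunicamycin 10 µg/mL, negative DMSO alone.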
XBP1 UPR activ – activators of adaptive arm of unfolded protein response (XBP1); AID 463104; hit rate 0.33% among 330,000; CHO-XBP1 luciferase reporter, IRE1-XBP1 UPR activation, luminescence; percent of tunicamycin response, DMSO as zero; activation, % at 20 µM;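 active = versus positive control, 20 µM dose yields 30% or more activation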
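Assay system: CHO-XBP1 luciferase reporter cells; Schedule: 6 h treatment, 37 °C; Detection: glow luminescence from Steady-Glo reagent; Benchmarks: high control tunicamycin 10 µg/mL final, low control DMSO vehicle only.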
Beta2AR agonist – human beta-2 adrenergic receptor agonism by FAP. hit rate 0.43% among 340,000. Am2.2-beta2AR cells, FAP receptor internalization, flow cytometry. response, % (concentration not given with the values);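 active = response above a set limit, near 3 SD of response in nonfluorescent compounds, cut at about 42% in these data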
Dynein cargo inh – dynein cargo transport inhibition; z-score, hits read low; hit rate 0.47% among 220,000; 3617.4 mouse cells, GR-EGFP nuclear translocation imaging; test concentration mostly 20 µM; stimulated with dexamethasone, 1 µM; hits give low values;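 active = plate z-score of nuclear minus cytoplasmic receptor signal below a set negative limit, without overly bright fluorescence or cell loss, cut at about -3.5 in these data, passing the limit was not always enough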;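 note: z-score of nuclear minus cytoplasmic ring GR-EGFP intensity difference per well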
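Buffer or medium – tet-free medium with charcoal-stripped serum · Signal – automated 10x imaging of fixed Hoechst-stained cells · Also added – dexamethasone agonist, 1.0 µM final, for 30 min · Incubation – induction 48 h, compound 1 h, agonist 30 min · Read-out – GR-EGFP nuclear translocation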
Dynein inh conf – dynein cargo transport inhibition, confirmation; hit rate 69% among 1,000; shares compounds with Dynein cargo inh; calls only at 20 µM; AID 463116; 3617.4 GR-EGFP nuclear translocation imaging, dexamethasone-induced;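 active = inhibition of receptor movement into the nucleus at or above a set limit in both runs, with normal cell brightness and cell count; inconclusive = limit reached in only one run, brightness and count normal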;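 note: dexamethasone at 1 µM final in well for 30 min; nuclear minus cytoplasmic GR-EGFP mean intensity difference in channel 2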
A number is an active result; . = inactive; ? = inconclusive; / = no result shown; + = active, no number. The entries come from a sample that favours hits as a whole.

SMILES | pCIP destab | CHOP inhibitor | UPR CHOP act | XBP1 UPR activ | Beta2AR agonist | Dynein cargo inh | Dynein inh conf
CC(C)N1C(=O)/C(=C\c2nc3ccccc3c(=O)n2-c2ccccc2)c2ccccc21 | . | . | / | / | . | -5 | +
N#CC(C#N)=C1C=CC=CN1/C(=C\c1ccco1)C(=O)c1ccccc1 | . | 110 | / | / | 60 | -3.8 | +
CCOC(=O)CCSc1nc(C)cc(C(F)(F)F)c1C#N | . | . | . | . | . | . | .
Cc1ccc(S(=O)(=O)/N=C(\CCl)N2CCOCC2)cc1 | . | . | / | / | . | -3.8 | +
N#Cc1ccc(-c2cccnc2)nc1SCC(=O)c1ccccc1 | . | . | . | . | . | . | .
Cc1cc(C)cc(OC(=O)CS(=O)c2ccc(C(F)(F)F)cc2[N+](=O)[O-])c1 (stereo unspecified) | . | . | . | . | 52 | -3.7 | +
CCCCCCC(=O)N(O)C1CC(=O)N(c2ccc(C)cc2)C1=O (stereo unspecified) | . | . | . | . | . | . | /
Cc1ccc(CN2CCN(/N=C/c3ccc(C(=O)O)cc3)CC2)cc1 | . | . | . | . | . | . | /
Cc1cc(SC#N)cc(C)c1NC(=O)CCl | . | . | . | . | . | . | /
CN(Cc1ccc(Cl)s1)C(=O)CCl | . | 105 | . | . | . | -5.7 | +
COc1ccccc1-n1cnc2c(c1=O)c1nc3ccccc3nc1n2-c1ccc(C)c(C)c1 | . | 84 | / | / | . | . | /
COc1ccc(CN(C)C(=O)CCl)cc1 | . | . | / | / | . | -4.4 | +
O=C(Nc1ccc(F)cc1F)c1cccn1-c1ncc(C(F)(F)F)cc1Cl | . | . | . | . | . | . | /
CC(=O)Nc1ccc(NC(=O)Cn2nc([N+](=O)[O-])c(Br)c2C)cc1 | . | . | . | . | . | . | /
Cc1ccc(C(=O)/C=C/c2ccccc2[N+](=O)[O-])cc1 | . | . | . | . | 63 | -4.7 | +
O=C(C=Cc1ccccc1Cl)c1ccccc1 | / | / | / | / | . | / | /
O=C(c1ccc(-c2nnc(Nc3cccc(Cl)c3)c3ccccc23)cc1)N1C[C@H]2C[C@H](C1)c1cccc(=O)n1C2 | . | . | . | . | 74 | . | /
Cc1ccccc1-n1nc(C(=O)c2cccs2)cc(-c2nc3ccccc3[nH]2)c1=N | . | . | . | . | . | . | /
CCNc1nc(CN2CCOCC2)nc2sc3c(c12)CCC3 | . | . | . | . | . | . | /
Cc1ccc(/C=[N+](/C)[O-])cc1 | . | . | . | . | . | . | /
COc1ccc(CCC(=O)Nc2cccc(S(=O)(=O)N3CCCCCC3)c2)cc1OC | / | / | . | . | . | / | /
CC(=O)Nc1c([N+](=O)[O-])cc(C)c(Cl)c1[N+](=O)[O-] | . | . | . | . | . | -5.8 | +
Cc1ccc(-c2cc(C(F)F)nc(S(C)(=O)=O)n2)cc1 | . | . | . | . | . | -4.5 | +
CCC(Sc1nnnn1-c1ccccc1)C(=O)NC(C)c1ccccc1 (stereo unspecified) | . | . | . | . | . | . | /
O=[N+]([O-])c1ccc(S(=O)(=O)c2ccccc2)nc1 | . | / | . | . | . | / | /
SMILES | pCIP destab | CHOP inhibitor | UPR CHOP act | XBP1 UPR activ | Beta2AR agonist | Dynein cargo inh | Dynein inh conf
C#CCOCCOCCOCCNc1nc(N2CCN(C(=O)CCCCCCCCCCNC(=O)[C@@H](CCSC)n3cc(CCO)nn3)CC2)nc(N2CCN(C(=O)CCCCCCCCCCNC(=O)[C@H]([C@@H](C)CC)n3cc(CCCCCN)nn3)CC2)n1 | / | / | . | . | / | / | /
O=C(Nc1ccc(F)cc1)c1nn(-c2ccccc2)c(=O)cc1Cl | . | . | / | / | . | -5.4 | +
COc1ccc(CC(=O)n2[nH]c(=O)ccc2=O)cc1OC | . | . | . | . | . | -3.6 | .
Fc1ccccc1OCC1CCCN(Cc2nc(CC3CC3)no2)C1 (stereo unspecified) | . | . | . | . | . | . | /
CCN(C(=O)c1cc2c(=O)[nH]c3ccc(C)cc3c2s1)c1ccc(F)cc1 | . | . | . | . | . | . | /
COc1ccc(S(=O)(=O)Nc2ccc(O)c3ccccc23)cc1 | . | . | . | . | . | -3.7 | .
CC(=O)NNC(=S)NC(=O)c1ccccc1 | . | . | . | . | . | . | /
Cc1cc(/C=N/NC(N)=S)c(C)n1-c1ccc(Cl)c(Cl)c1 | . | . | . | . | . | . | /
CCC(C(=O)NCc1ccc(F)cc1)N(CCc1ccccc1)C(=O)c1snc(C(N)=O)c1N (stereo unspecified) | . | / | . | . | . | / | /
Cc1ccc(-c2nn(-c3ccccc3)cc2CO)o1 | . | . | . | . | . | -3.7 | .
O=c1[nH]c2ccccc2c2oc(CCl)nc12 | . | . | . | . | . | -4.1 | ?
O=C(NCCC1=CCCCC1)c1coc(=O)c(Br)c1 | . | . | . | . | . | -6 | ?
Cc1ccc(C)c(N(C(=O)CNC(=O)c2ccco2)C(C(=O)NC2CCCCC2)c2cccnc2)c1 (stereo unspecified) | . | / | . | . | . | / | /
COc1ccccc1N(C)S(=O)(=O)c1ccc(C(=O)Nc2ccc(C)cc2C)cc1 | / | / | . | . | . | / | /
O=C1C2CC=CCC2C(=O)N1c1ccc(NCCc2ccc(O)cc2)c([N+](=O)[O-])c1 (stereo unspecified) | . | . | . | . | . | . | /
COc1ccc(CNC(=O)[C@H](C)NC(=O)C2CCN(S(=O)(=O)c3ccccc3)CC2)cc1 | . | / | . | . | . | / | /
N#Cc1ncc(-c2ccc3c(c2)OCCOCCOCCOCCOCCO3)nc1C#N | . | 106 | . | . | . | . | /
Cn1c2c(c(=O)n(C)c1=O)C(CC(=O)Nc1ccc(F)cc1)C(=O)N2 (stereo unspecified) | . | . | . | . | . | . | /
COc1cc(N2C(=O)C=CC2=O)c(OC)cc1Cl | . | . | . | . | . | -5.1 | +
O=c1cc(-c2ccccc2)[nH]n1-c1ccc([N+](=O)[O-])cc1 | . | . | . | . | . | . | /
CC(OC(=O)CN(C)S(=O)(=O)c1ccc(Cl)cc1)C(=O)Nc1cccc(Cl)c1 (stereo unspecified) | . | 83 | . | . | . | . | /
CCc1ccccc1NC(=O)CN(C)C(=O)Cn1ncc(Cl)c(Cl)c1=O | . | . | / | / | . | -3.7 | +
CCC(C(=O)Nc1c2c(nn1C(C)(C)C)CS(=O)(=O)C2)c1ccccc1 (stereo unspecified) | . | / | . | . | . | / | /
O=[N+]([O-])c1cccc(N/N=C/c2ccc(N3CCOCC3)cc2)c1 | . | / | . | . | . | / | /
COc1ccccc1-c1nnc(Sc2nc([N+](=O)[O-])nn2C)o1 | . | . | . | . | . | -4.1 | +
